TLR4-MyD88 BLA: TLR4-MyD88 interaction inhibition in cells | 200,000 compounds, 0.18% hits | AID 861 | O00206+Q99836 | inhibition, % at 8.4 µM | HeLa CL3-4 TLR4/MyD88 BLA complementation, FRET ratio; in the data active = inhibition above about 25%;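 note: 0% = vehicle and 100% = reference inhibitor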
MC4R ag barr: human MC4R agonism via beta-arrestin; P32245; U2OS MC4R beta-arrestin complementation, luminescence; percent of melanotan II response, DMSO zero; activation, % at 8.9 µM; 360,000 compounds, 0.98% hits; AID 540308;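 active = activation above a per-plate cutoff, the mean activation of sample wells on that plate plus 3 SD, cut at about 8% in these data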
TLR9-MyD88 block: inhibitors of human TLR9-MyD88 binding. Q9NR96+Q99836. CHO BLA complementation TLR9-MyD88, CCF4 FRET ratio. inhibition, % at 4.98 µM. 340,000 compounds, 0.21% hits. AID 504734;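 active = inhibition above the mean over all tested compounds plus 3 SD, cut at about 21% in these data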;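 note: 0% = DMSO only wells and 100% = clavulanate BLA inhibitor control wells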
MC4R antag cAMP: antagonists of human melanocortin 4 receptor (MC4R) | 360,000 compounds, 0.48% hits | MC4R-expressing cells, MTII-stimulated cAMP, LANCE TR-FRET | P32245 | inhibition, % at 6.5 µM;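 active = inhibition above its plate's cutoff, the mean of tested wells on that plate plus 3 SD, cut at about 29% in these data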;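 note: 0% = Melanotan II alone and 100% = Melanotan II plus saturating MCL0020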
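system = U2OS cells with stable human MC4R expression | also added = Melanotan II challenge after compound preincubation | dosing = one concentration, 6.5 µM nominal | incubation = compound 30 min, challenge 1 h, detection 1 h | measured by = TR-FRET with Eu-cAMP and labeled anti-cAMP, 671 nm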
NOD2-RIPK2 inh: inhibitors of human NOD2-RIPK2 interaction. inhibition, % at 4.98 µM. CHO BLA complementation NOD2-RIPK2, CCF4 ratio. AID 624267. 360,000 compounds, 0.38% hits; in the data active = inhibition above about 21%;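 note: 0% = vehicle only and 100% = reference blocker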
NTR1 agonist: activates human neurotensin receptor 1. AID 493036. 330,000 compounds, 0.17% hits. P30989. activation, % at 20 µM. NTR1-U2OS beta-arrestin-GFP spot imaging, agonist mode;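 active = activation at or above 40% of the spot to cytoplasm intensity ratio, with at least 20 cells analyzed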;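 note: 0% = DMSO without peptide and 100% = 100 nM NTR1 peptide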
* = called active by the depositor; . = not tested or not shown. Hits are enriched below; roughly 1.9% of the tested compounds scored in any of these assays.

SMILES	TLR4-MyD88 BLA	MC4R ag barr	TLR9-MyD88 block	MC4R antag cAMP	NOD2-RIPK2 inh	NTR1 agonist
COc1ccc(-c2cc3c(=O)n(CC(=O)NCc4ccc(C)cc4)ncn3n2)cc1	.	9.1*	-5	6	-7	-2
Oc1c(Cl)cc(Cl)cc1/C=N/c1nc(-c2ccc(Cl)cc2)cs1	.	-2	4	34*	8	-1
CCOC(=O)Cc1ccc(Nc2nc(NCc3ccccc3)nc3ccsc23)cc1	.	8.5*	.	10	7	.
Cc1ccc(S(=O)(=O)NCC(=O)OCC(=O)N2N=C(c3ccc(Cl)cc3)CC2c2ccco2)cc1C (stereo not drawn)	-9	9.2*	-3	18	-3	0
Cc1cc(NN)nc2ccc(Cl)cc12	-9	0	10	2	-1	0
C/C(=N\NC(=O)c1sccc1-n1cccc1)c1cccs1	-4	-2	2	5	-5	1
COc1ccc(/C=N/NC(=O)c2ccc(Cl)cc2)cc1Cn1cc(Cl)cn1	1	8.7*	2	0	-8	0
N#C/C(=C\c1ccc[nH]1)C(=O)Nc1ccccc1F	.	-3	12	-4	-9	1
COc1cc(C2CC(c3cccs3)=NN2C(=O)CCl)ccc1OC(F)F (stereo not drawn)	.	22*	-4	26	9	27
Cc1ccc(OCc2cc(C(=O)NC3CCCCC3)no2)cn1	.	-2	-1	2	-3	0
N#CC(=Cc1cccs1)c1nc(-c2ccc(Cl)cc2)cs1	.	9.2*	0	-10	-10	.
CCN1CCN(S(=O)(=O)c2c[nH]c(C(=O)OC)c2)CC1	.	0	6	0	-7	-2
Cc1ccc(/C=N/NC(=O)CCCOc2ccc(Cl)cc2Cl)cc1[N+](=O)[O-]	-13	9.0*	4	6	-4	8
Cc1cc(C)cc(OCC(=O)Nc2nc(-c3cccnc3)cs2)c1	.	9.2*	-5	7	3	2
CCN(CC)C(=O)CSc1nc2ccc(NC(=O)CSc3nnc(COc4ccccc4C)n3C)cc2s1	0	-1	2	5	5	2
O=C(Nc1cccc(-c2nc3ccccc3[nH]2)c1)c1cccc(NC(=O)c2ccco2)c1	-9	2	10	8	4	41*
COc1ccc(CN(CCC(c2ccccc2)c2ccc(OC(C)C)cc2)C(=O)CCl)cc1OC (stereo not drawn)	18	21*	4	26	14	24
Cc1ccc(CONS(=O)(=O)c2cc(C)ccc2C)cc1	.	8.2*	-8	-3	0	2
COc1ccc(C(=O)/C=C2\C(=O)Nc3ccc(Br)cc32)cc1	.	0	-7	-2	10	.
O=C1Nc2ccc(Br)cc2/C1=C/C(=O)c1ccc2c(c1)OCO2	.	-5	5	-4	15	55*
COc1ccc(OCC(O)Cn2c(Br)nc3c2c(=O)[nH]c(=O)n3C)cc1 (stereo not drawn)	13	-2	-3	-8	-2	2
CC(C)CCNC(=O)NC(=O)CSc1nnc(-c2ccccc2Br)o1	-6	8.4*	-7	9	-6	6
COC(=O)c1c(NC(=O)CC2SC(N)=NC2=O)sc2c1CCC(C)C2 (stereo not drawn)	0	0	-5	6	7	2
CCOc1ccc2nc(N(CCN(C)C)C(=O)/C=C/c3cccs3)sc2c1	.	-2	-10	-5	-4	1
COC(=O)c1cccc(NC(=O)CSc2nnc(-c3ccco3)o2)c1	.	-2	3	1	-3	-1
SMILES	TLR4-MyD88 BLA	MC4R ag barr	TLR9-MyD88 block	MC4R antag cAMP	NOD2-RIPK2 inh	NTR1 agonist
O=C(Oc1ccc(-c2cnc3ccccc3n2)cc1)c1cc([N+](=O)[O-])ccc1Cl	2	0	-6	29*	-10	2
CC1CCc2nc(NC(=O)CN3CCN(Cc4ccc5c(c4)OCO5)CC3)sc2C1 (stereo not drawn)	15	9.3*	3	20	-6	3
CCCn1c(N)c(N(CCOC)C(=O)CSc2cc(C)c3cccc(C)c3n2)c(=O)[nH]c1=O	.	-1	-2	3	-4	1
Cc1cccc(N2CCN(S(=O)(=O)c3ccc(-c4ccc(=O)[nH]n4)o3)CC2)c1C	.	8.3*	-5	16	0	0
COCCN(C(=O)CNC(=O)c1ccco1)C(C(=O)NC1CCCC1)c1cccc(OC)c1 (stereo not drawn)	.	0	7	-6	-4	0
O=C(NCCC1=CCCCC1)C(c1ccccc1)c1ccccc1	16	8.5*	6	2	9	4
Cc1ccc2nc(C3CCCCC3)[nH]c2c1	.	-1	-15	0	1	0
CCOc1ccc(C2CC(c3ccc(CC)cc3)n3nc(N)nc3N2)cc1 (stereo not drawn)	-7	4	-26	1	-4	6
OCCN1CCN(C2Cc3cc(Cl)ccc3Sc3ccc(Cl)cc32)CC1 (stereo not drawn) (tested in a mixture with another compound)	-5	9.3*	6	2	-1	10
OCCCc1nc2ccccc2n1CCc1ccccc1	11	-2	1	5	-1	-2
CC(=O)Oc1ccc2c(c1)O/C(=C\c1ccncc1)C2=O	.	2	13	-26	31*	-1
CC(OC(=O)c1cc2sccc2n1C)C(=O)NCc1cccs1 (stereo not drawn)	-15	1	-3	1	-1	0
CN1CCN(c2ccc(NC(=O)c3ccc(-c4ccc(Cl)cc4)o3)cc2)CC1	.	10*	-11	1	7	13
C[C@@H](CN1CCC[C@H]1CN1C(N)=NC[C@@H]1Cc1ccccc1)N1C[C@@H](Cc2ccccc2)N(CCc2ccc(Cl)c(Cl)c2)C1=N	.	2	3	33*	-1	-1
CC(=O)c1cccc(NC(=S)NC(=O)c2ccc(Br)cc2)c1	-8	8.5*	-5	8	1	9
CCN1CCN(C(=O)c2ccccc2NS(=O)(=O)c2ccc(Cl)cc2)CC1	-8	-3	1	10	-2	0
OC(CNCCC(c1ccccc1)c1ccccc1)COc1ccccc1 (stereo not drawn)	-5	25*	-1	8	3	2
CC(C)COc1cccc(-c2cc(C(=O)N/N=C/c3ccncc3)c3ccccc3n2)c1	.	9.6*	-7	17	5	6
O=C(NCCNS(=O)(=O)c1cccc(C(F)(F)F)c1)c1cc(OCC(F)(F)F)ccc1OCC(F)(F)F	-3	28*	-9	3	-7	-1

Screening results (PubChem)
